We go through 3 compounds from ChEMBL document CHEMBL1121813, “Dihydrochalcone sweeteners. A study of the atypical temporal phenomena” (1981).

Holding throughout (type): functional
The species named for test [1] is Homo sapiens. Put plainly: Number of taste judgments per compound.
Test [2] is filed under the species Homo sapiens. Put plainly: Experimentally determined perceived intensity of compound at a concentration of 495 ppm (mean value). In a few lines: (§1)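 Trained human sensory panel of judges tasted aqueous solutions of the compound. Samples had to be ≥95 weight % pure (HPLC, proton titration, Karl Fischer), non-mutagenic in five Salmonella typhimurium strains with and without microsomal activation, and non-toxic in a single-oral-dose mouse test. Perceived intensity (Ip) was read from time–intensity curves at 4- or 6-s intervals and averaged. Outliers at the 95% level were rejected by t-value. Values reported as mean (2Sm).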

For test [3], the species on record is Homo sapiens. Put plainly: Percentage of judgments reporting an aftertaste at a concentration of 495 ppm and character thereof.
For test [4], the species on record is Homo sapiens. Kind of test: Intensity calculated on a molar basis relative to a 0.25 M sucrose solution at a concentration of 501 ppm (mean value). The method, boiled down: (§2)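 Trained human judges tasted aqueous solutions of the test compound; compounds were first required to be ≥95 weight percent pure and free of mutagenicity (five Salmonella typhimurium strains, ± microsomal activation) and of single oral dose mouse toxicity. Molar intensity I_m = perceived intensity × (0.25 M sucrose / compound molar concentration). The mean is reported with 2S_m limits; outliers were rejected at 95% confidence by t-value.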

Test [5] is filed under the species Homo sapiens. Put plainly: Sour character at a concentration of 501 ppm (mean value).
Test [6] is filed under the species Homo sapiens. Put plainly: Bitter character at a concentration of 501 ppm (mean value). In a few lines: (§3)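 Trained human panel tasted aqueous solutions. Each judge reported whether there was an aftertaste and its character (sweet, bitter or bitter-sweet). The value is the percentage of judgments reporting a bitter aftertaste.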
Test [7] is filed under the species Homo sapiens. Put plainly: Experimentally determined perceived intensity of compound at a concentration of 501 ppm (mean value). The method, boiled down: as §1
The species named for test [8] is Homo sapiens. Kind of test: Percentage of judgments reporting an aftertaste at a concentration of 501 ppm and character thereof.
The species named for test [9] is Homo sapiens. Kind of test: Other taste character at a concentration of 501 ppm (mean value). In a few lines:
(§4)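 Trained human sensory panel (Swartz method) tasted dilute aqueous solutions of the compounds, which had to be ≥95 weight percent pure and free of mutagenicity and toxicity. Taste character is reported as the mean value with 2S_m limits. Data deviating excessively at the 95% confidence level were rejected by the t-value method.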

For test [10], the species on record is Homo sapiens. Put plainly: Sweet / Bitter character at a concentration of 501 ppm (mean value); 0/100.
Test [11] is filed under the species Homo sapiens. Put plainly: Intensity calculated on a weight basis relative to an 85500 ppm sucrose solution at a concentration of 501 ppm (mean value). In a few lines: (§5)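 Trained human panel tasted aqueous solutions of purity-checked (≥95 weight percent) compounds cleared for mutagenicity and mouse oral toxicity. Weight-basis intensity I_w = perceived intensity × (85500 ppm sucrose / compound concentration in ppm). The mean is reported with 2S_m limits; data deviating excessively at 95% confidence were rejected by the t-value method.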

For test [12], the species on record is Homo sapiens. Put plainly: Sweet character at a concentration of 501 ppm (mean value).
The species named for test [13] is Homo sapiens. Kind of test: Salty character at a concentration of 501 ppm (mean value).
The species entered for test [14] is Homo sapiens. Put plainly: Sour character at a concentration of 250 ppm (mean value). The method, boiled down:
as §4

Test [15] is filed under the species Homo sapiens. Kind of test: Intensity calculated on a weight basis relative to an 85500 ppm sucrose solution at a concentration of 250 ppm (mean value). The method, boiled down: as §5
The species named for test [16] is Homo sapiens. Put plainly: Salty character at a concentration of 250 ppm (mean value). In a few lines: as §4
Test [17] is filed under the species Homo sapiens. Kind of test: Percentage of judgments reporting an aftertaste at a concentration of 250 ppm and character thereof. The method, boiled down:
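Trained judges tasted aqueous solutions of the compounds, which had to be ≥95 weight percent pure and to have passed mutagenicity and single oral dose toxicity screening. The value is the percentage of panel judgments reporting an aftertaste. Where given, its character is recorded as sweet, bitter or bitter-sweet.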

Test [18] is filed under the species Homo sapiens. Kind of test: Experimentally determined perceived intensity of compound at a concentration of 250 ppm (mean value). The method, boiled down: as §1
For test [19], the species on record is Homo sapiens. Put plainly: Other taste character at a concentration of 250 ppm (mean value). The method, boiled down: as §4
For test [20], the species on record is Homo sapiens. Put plainly: Sweet character at a concentration of 250 ppm (mean value). The method, boiled down:
as §4

The species named for test [21] is Homo sapiens. Kind of test: Intensity calculated on a molar basis relative to a 0.25 M sucrose solution at a concentration of 250 ppm (mean value). In a few lines:
as §2

The species entered for test [22] is Homo sapiens. Put plainly: Bitter character at a concentration of 250 ppm (mean value). The method, boiled down:
as §3

For test [23], the species on record is Homo sapiens. Kind of test: Sweet / Bitter character at a concentration of 250 ppm (mean value); 94/6.

On to `COc1ccc(CCC(=O)c2c(O)cc(OC(C(=O)[O-])C(=O)[O-])cc2O)cc1O.[Na+].[Na+]`, for which the Judgments in the test listed under Homo sapiens [1] is listed as 1; in the test listed under Homo sapiens [3], 0. In the test filed under Homo sapiens [2], the IP is listed as 0.
On to `O=C([O-])COc1cc(O)c(C(=O)CCc2ccccc2)c(O)c1.[Na+]`, for which, in the test listed under Homo sapiens [4], the IM was 150. Moreover, the Taste character was determined as 0 in the test listed under Homo sapiens [5]; 79 in the test listed under Homo sapiens [6]; 21 in the test listed under Homo sapiens [9]; 0 in the test listed under Homo sapiens [10]; 0 in the test listed under Homo sapiens [12]; 0 in the test filed under Homo sapiens [13]. The compound further showed an IP in the test listed under Homo sapiens [7] of 0.91. In addition, the figures for the Judgments in the test filed under Homo sapiens [8] and in the test listed under Homo sapiens [1] were 100 and 12, respectively. Besides, in the test filed under Homo sapiens [11], the IW is listed as 160.
Regarding `COc1ccc(CCC(=O)c2c(O)cc(OCCNS(=O)(=O)[O-])cc2O)cc1O.[K+]`, the Taste character in the test listed under Homo sapiens [14] worked out at 0; in the test listed under Homo sapiens [16] it was 0; in the test listed under Homo sapiens [19] it was 5; in the test listed under Homo sapiens [20] it was 89; in the test listed under Homo sapiens [22], 6; in the test listed under Homo sapiens [23] it was 94. Moreover, the IW in the test filed under Homo sapiens [15] is 350. Further, the Judgments in the test listed under Homo sapiens [17] is listed as 100; in the test listed under Homo sapiens [1] it was 12. The compound also returned an IP in the test filed under Homo sapiens [18] of 1.03. Also, in the test listed under Homo sapiens [21], the IM was 480.
